ChEMBL document CHEMBL4665801, “Pyrazole-Based Lactate Dehydrogenase Inhibitors with Optimized Cell Activity and Pharmacokinetic Properties” (J Med Chem, 2020)
Calls of active or inactive are those of the source.

Columns and labels:
MIA PaCa-2 = assay: Cytotoxicity against human MIA PaCa-2 cells assessed as reduction in cell viability after 48 hrs by CellTiter-Glo assay; format: functional, cell-based; conditions: MIA PaCa-2, 48 h
A673 = assay: Cytotoxicity against human A673 cells assessed as reduction in cell viability after 48 hrs by CellTiter-Glo assay; format: functional, cell-based; conditions: A673, 48 h
[1] = target: T1, L-lactate dehydrogenase A chain (Homo sapiens, UniProt P00338); assay: Inhibition of LDHA in human MIA PaCa-2 cells assessed as decrease in lactate production incubated for 2 hrs by lactate oxidase-coupled fluorescence based assay; format: cell-based
[2] = target: T1, L-lactate dehydrogenase A chain; assay: Binding affinity to human His-tagged LDHA by SPR analysis
Procedure, shortened: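 SPR on a Mass-1 instrument gave K_D and k_off. Residence time τ was calculated as 1/k_off (s⁻¹).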

[3] = target: T1, L-lactate dehydrogenase A chain; assay: Inhibition of GS[HiBiT]GS-tagged LDHA (unknown origin) expressed in HEK-293T cells measured after 1 hr by […]; format: cell-based
Procedure, shortened: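 HEK293T cells were transiently transfected for 24 h with CMV-driven LDHA carrying a C-terminal GS[HiBiT]GS tag, then reseeded at 2500 cells/well in DPBS with Ca/Mg and 1 g/L glucose. […] Cells were lysed with NP40, and 11S (100 nM final) plus furimazine was added.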

[4] = target: L-lactate dehydrogenase B chain (Homo sapiens) (UniProt P07195); assay: Inhibition of recombinant human LDHB using sodium pyruvate as substrate preincubated for 5 mins followed by diaphorase/resazurin addition and measured after 20 mins by fluorescence based assay
Sus scrofa = species on record: Sus scrofa; assay: Inhibition of porcine heart MDH using malic acid as substrate preincubated for 10 mins followed by substrate addition and measured after 5 mins by resazurin based fluorescence based assay; conditions: time 15.0 min
[5] = target: T1, L-lactate dehydrogenase A chain; assay: Inhibition of LDHA in human A673 cells assessed as decrease in lactate production incubated for 2 hrs by lactate oxidase-coupled fluorescence based assay; format: cell-based
[6] = target: T1, L-lactate dehydrogenase A chain; assay: Inhibition of recombinant human LDHA using sodium pyruvate as substrate preincubated for 5 mins followed by diaphorase/resazurin addition and measured after 20 mins by fluorescence based assay
Mus musculus [7] = assay: In vivo inhibition of LDH in human A673 cells xenografted athymic nude CrTac:NCr-Foxn1nu mouse assessed as reduction in tumor LDH activity at 50 mg/kg, iv after 1 hr by NADH-based UV-VIS spectrometric method relative to control; format: functional, organism-based
Procedure, shortened: (§1)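 Female athymic nude mice carried SQ A673 flank xenografts (2 million cells) and received a single IV dose of 50 mg/kg in PBS-based vehicle. Four mice per time point were sacrificed at 1, 3, 6 and 24 h. Frozen tumor (10–50 mg) was pulverized and lysed in PBS pH 7.4 with 0.1% Triton X-100 on ice for 1 h. Cleared lysate (10–20 μg) was assayed with 10 mM pyruvate and 0.3 mM final NADH, reading NADH oxidation at 340 nm at 37 °C.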

[8] = AUClast in CD-1 mouse at 50 mg/kg, po and measured up to 24 hrs by LC/MS-MS analysis; format: ADME, organism-based; design: route oral, dose 50 mg/kg, time <=24; conditions: in vivo
Procedure, shortened: (§2)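 Male CD1 mice, about 6–8 weeks old and 20–30 g, were dosed PO at 40 or 50 mg/kg in 0.1 M NaOH in PBS, pH 7–8.5, prepared the same day. Three mice per cohort. Dorsal metatarsal vein blood was collected into heparin at 15, 30 min and 1, 2, 4, 8, 12, 24 h. Plasma was spun at 4 °C, frozen at –75 °C and quantified by LC–MS/MS.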

[9] = Terminal half life in CD-1 mouse at 10 mg/kg, iv and measured up to 24 hrs by LC/MS-MS analysis; format: ADME, organism-based; conditions: in vivo
Procedure, shortened: (§3)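 Male CD1 mice, about 6–8 weeks old and 20–30 g, received 10 mg/kg IV in 0.1 M NaOH in PBS adjusted to pH 7–8.5, made fresh on the day of dosing. Three mice per cohort. Blood was taken from the dorsal metatarsal vein at 5, 15, 30 min and 1, 2, 4, 8, 12, 24 h into heparin tubes. Plasma was spun at 4 °C, stored at –75 °C and analysed by LC–MS/MS. For IV dosing Cmax = C0.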

[10] = Oral bioavailability in CD-1 mouse at 50 mg/kg and measured up to 24 hrs by LC/MS-MS analysis; format: ADME, organism-based; conditions: in vivo; procedure, shortened: as §2
[11] = Volume of distribution at steady state in CD-1 mouse at 10 mg/kg, iv and measured up to 24 hrs by LC/MS-MS analysis; format: ADME, organism-based; conditions: in vivo; procedure, shortened: as §3
[12] = Cmax in CD-1 mouse at 10 mg/kg, iv and measured up to 24 hrs by LC/MS-MS analysis; format: ADME, organism-based; design: route intravenous, dose 10 mg/kg, time <=24; conditions: in vivo; procedure, shortened: as §3
[13] = Terminal half life in CD-1 mouse at 50 mg/kg, po and measured up to 24 hrs by LC/MS-MS analysis; format: ADME, organism-based; conditions: in vivo
Procedure, shortened: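 Male CD1 mice, about 6–8 weeks old and 20–30 g, were dosed PO at 40 or 50 mg/kg in 0.1 M NaOH in PBS, pH 7–8.5, prepared the same day. Three mice per cohort. Plasma was spun at 4 °C, frozen at –75 °C and quantified by LC–MS/MS.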

[14] = Cmax in CD-1 mouse at 50 mg/kg, po and measured up to 24 hrs by LC/MS-MS analysis; format: ADME, organism-based; design: route oral, dose 50 mg/kg, time <=24; conditions: in vivo; procedure, shortened: as §2
Mus musculus [15] = assay: In vivo inhibition of LDH in human A673 cells xenografted athymic nude CrTac:NCr-Foxn1nu mouse assessed as reduction in tumor LDH activity at 50 mg/kg, iv after 6 hrs by UV-VIS spectrometric method relative to control; format: functional; procedure, shortened: as §1
[16] = AUClast in CD-1 mouse at 10 mg/kg, iv and measured up to 24 hrs by LC/MS-MS analysis; format: ADME, organism-based; design: route intravenous, dose 10 mg/kg, time <=24; conditions: in vivo; procedure, shortened: as §3
[17] = In vivo inhibition of LDH in human A673 cells xenografted athymic nude CrTac:NCr-Foxn1nu mouse assessed as tumor residual LDH activity at 50 mg/kg, iv after 1 hr by UV-VIS spectrometric method relative to control; format: functional; procedure, shortened: as §1

Chain of L-lactate dehydrogenase B chain (Homo sapiens) (P07195 2-334 limits assumed): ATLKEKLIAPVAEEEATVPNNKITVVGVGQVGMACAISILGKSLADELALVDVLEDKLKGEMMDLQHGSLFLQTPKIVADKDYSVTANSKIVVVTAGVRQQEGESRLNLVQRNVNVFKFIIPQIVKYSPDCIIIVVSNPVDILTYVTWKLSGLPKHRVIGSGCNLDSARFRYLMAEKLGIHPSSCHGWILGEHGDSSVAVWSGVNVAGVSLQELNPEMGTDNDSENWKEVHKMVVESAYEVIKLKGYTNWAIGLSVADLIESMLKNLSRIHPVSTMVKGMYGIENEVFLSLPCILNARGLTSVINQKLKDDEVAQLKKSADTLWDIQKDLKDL

IC50 [1] [nM]	IC50 [3] [nM]	inhibition [4]	inhibition (Sus scrofa)	IC50 [5] [nM]	IC50 [6] [nM]	AUClast [8] [ng·h/mL]	beta t1/2 [9] [h]	F [10] [%]	Vdss [11] [L/kg]	Cmax [12] [ng/mL]	beta t1/2 [13] [h]	Cmax [14] [ng/mL]	AUClast [16] [ng·h/mL]	SMILES	IC50 (MIA PaCa-2) [nM]	IC50 (A673) [nM]	Kd [2] [nM]	inhibition (Mus musculus [7])	inhibition (Mus musculus [15])	Activity [17] [%]
424	178	Active	inactive	487	202									NS(=O)(=O)c1ccc(Cc2c(-c3ccc(F)c(C#CCC4CCCC4)c3)nn(-c3nc(C(=O)O)cs3)c2CC2CC2)cc1F	848	939	0.123			
149	108	Active	inactive	371	74	9220	5.5	83	13.3	6440	3.1	1200	2810	NS(=O)(=O)c1ccc(Cc2c(-c3ccc(F)c(/C=C/C4CCCC4)c3)nn(-c3nc(C(=O)O)cs3)c2CC2CC2)cc1F	454	488		Active	Active	
1600	170	Active	inactive	1320	52	2650	4.9	39	17.9	3320	3.54	2030	1360	Cc1cnc(C#Cc2cc(-c3nn(-c4nc(C(=O)O)cs4)c(CC4CC4)c3Cc3ccc(S(N)(=O)=O)c(F)c3)ccc2F)s1	909	803		Active	Active	
434	183	Active	inactive	403	201									NS(=O)(=O)c1ccc(Cc2c(-c3cccc(C#Cc4ccc(C5CC5)s4)c3)nn(-c3nc(C(=O)O)cs3)c2CC2CC2)cc1F	342	332		Active	Active	<40

SMILES	IC50 [1] [nM]	IC50 [3] [nM]	inhibition [4]	inhibition (Sus scrofa)	IC50 [5] [nM]	IC50 [6] [nM]	AUClast [8] [ng·h/mL]	beta t1/2 [9] [h]	F [10] [%]	Vdss [11] [L/kg]	Cmax [12] [ng/mL]	beta t1/2 [13] [h]	Cmax [14] [ng/mL]	AUClast [16] [ng·h/mL]	IC50 (MIA PaCa-2) [nM]	IC50 (A673) [nM]	Kd [2] [nM]	inhibition (Mus musculus [7])	inhibition (Mus musculus [15])	Activity [17] [%]
NS(=O)(=O)c1ccc(Cc2c(-c3ccc(F)c(C#CC4CCCC4)c3)nn(-c3nc(C(=O)O)cs3)c2CC2CC2)cc1F	333	112	Active	inactive	509	22									314	100	0.0193			
